Active and inactive are the calls of the source.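 How the source made its calls: active means IC50 at or below 1 µM; inactive means IC50 above 1 µM.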
Molecular target: Protein-arginine deiminase type-4 (Homo sapiens) (UniProt Q9UM07)
Test: human PAD4 inhibitor potency, late-stage follow-up, biochemical, colorimetric substrate assay, assay provider data, 0-15 µM (AID 588417)
Conditions: recombinant PAD4, BAEE substrate, citrulline colorimetric absorbance
Procedure, shortened: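 Material: recombinant PAD4 protein; Input: 0.2 µM PAD4; Reagent: BAEE substrate at 10 mM; Schedule: 15 min pretreatment plus 15 min reaction, 37 °C; Detection: absorbance at 540 nm after diacetyl monoxime/thiosemicarbazide color development; Replicates: duplicate measurements at each compound concentration.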

Chain of Protein-arginine deiminase type-4 (Homo sapiens) (Q9UM07 whole entry, looked up): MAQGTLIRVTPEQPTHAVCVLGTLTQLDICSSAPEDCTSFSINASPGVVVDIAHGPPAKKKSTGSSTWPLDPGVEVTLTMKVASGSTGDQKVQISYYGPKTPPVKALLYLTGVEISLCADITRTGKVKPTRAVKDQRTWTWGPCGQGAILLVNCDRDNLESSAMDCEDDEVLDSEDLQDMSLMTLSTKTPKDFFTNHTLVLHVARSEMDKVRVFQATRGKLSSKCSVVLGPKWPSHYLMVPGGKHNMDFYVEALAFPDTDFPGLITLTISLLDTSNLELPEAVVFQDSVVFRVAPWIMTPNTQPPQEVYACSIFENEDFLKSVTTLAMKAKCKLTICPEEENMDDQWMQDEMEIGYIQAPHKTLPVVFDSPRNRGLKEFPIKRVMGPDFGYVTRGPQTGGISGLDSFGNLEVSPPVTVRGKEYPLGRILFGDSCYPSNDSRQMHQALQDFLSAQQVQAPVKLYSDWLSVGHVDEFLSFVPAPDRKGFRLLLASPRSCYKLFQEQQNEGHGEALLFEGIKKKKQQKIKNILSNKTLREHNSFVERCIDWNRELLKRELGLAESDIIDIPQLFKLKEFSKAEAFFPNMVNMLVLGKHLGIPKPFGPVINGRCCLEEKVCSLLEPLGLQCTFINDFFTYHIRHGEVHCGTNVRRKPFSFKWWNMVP

IC50: inactive
SMILES: COC1=C(Br)C(=O)c2nc(-c3ccccn3)ccc2C1=O
